{
  "source": "ChEMBL document CHEMBL4304739",
  "about": "“Discovery of 3-(Indol-5-yl)-indazole Derivatives as Novel Myeloid Differentiation Protein 2/Toll-like Receptor 4 Antagonists for Treatment of Acute Lung Injury” (J Med Chem, 2019)",
  "key": {"[1]": {"biological_target": "Tyrosine-protein kinase ABL1 (Homo sapiens) (UniProt P00519)", "experiment": "Inhibition of wild-type human phosphorylated ABL1 (S229 to K512 residues) expressed in mammalian expression system at 1 uM by Kinomescan method", "method_in_brief": "(§1)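 Single-concentration screen at 1 μM on the KINOMEscan panel (98 kinases), run by the platform provider. Results are given as percent of control: % Ctrl = [(test signal − positive control signal)/(negative control signal − positive control signal)] × 100. DMSO serves as negative control (100% Ctrl) and a control compound as positive control (0% Ctrl). Lower values mean stronger binding hits.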"}, "[2]": {"biological_target": "Serine/threonine-protein kinase pim-2 (Homo sapiens) (UniProt Q9P1W9)", "experiment": "Inhibition of wild-type human partial length PIM2 (M1 to E291 residues) expressed in bacterial expression system at 1 uM by Kinomescan method", "method_in_brief": "(§2)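 Binding-competition screen on the KINOMEscan platform, run by the provider, with the test compound at 1 μM. Readout is percent of control: (test signal − positive control signal)/(negative control signal − positive control signal) × 100. The DMSO negative control is set as 100% Ctrl and a control compound as 0% Ctrl. Lower values mean stronger hits.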"}, "[3]": {"biological_target": "Receptor tyrosine-protein kinase erbB-4 (Homo sapiens) (UniProt Q15303)", "experiment": "Inhibition of wild-type human partial length ERBB4 (L690 to K994 residues) expressed in bacterial expression system at 1 uM by Kinomescan method", "method_in_brief": "as §2"}, "[4]": {"biological_target": "Mast/stem cell growth factor receptor Kit (Homo sapiens) (UniProt P10721)", "experiment": "Inhibition of wild-type human partial length KIT (I571 to D952 residues) expressed in bacterial expression system at 1 uM by Kinomescan method", "method_in_brief": "(§3)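 KINOMEscan competition binding panel (98 kinases) run by the provider, compound screened once at 1 μM. Read-out is percent of control: [(test signal − positive control signal)/(negative control signal − positive control signal)] × 100. DMSO negative control sets 100% Ctrl and a control compound sets 0% Ctrl; lower values mean stronger hits.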"}, "[5]": {"biological_target": "Myeloid differentiation primary response protein MyD88 (Homo sapiens) (UniProt Q99836)", "sequence (Q99836 whole entry)": "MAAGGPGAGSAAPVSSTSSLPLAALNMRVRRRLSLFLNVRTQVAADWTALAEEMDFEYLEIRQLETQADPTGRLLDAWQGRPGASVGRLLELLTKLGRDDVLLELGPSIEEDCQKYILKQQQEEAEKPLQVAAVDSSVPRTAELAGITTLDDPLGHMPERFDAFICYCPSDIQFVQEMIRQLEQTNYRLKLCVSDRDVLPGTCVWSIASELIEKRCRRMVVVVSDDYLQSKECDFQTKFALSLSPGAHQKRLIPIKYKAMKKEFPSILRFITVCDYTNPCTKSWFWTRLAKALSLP", "experiment": "Binding affinity to recombinant MyD88 (unknown origin) by surface plasmon resonance analysis"}, "[6]": {"organism": "Homo sapiens", "experiment": "Inhibition of EGFP-fused NFkappaB (unknown origin) stably expressed in mouse RAW 264.7 cells assessed as reduction in LPS-induced transcriptional activation at 10 uM measured after 3 hrs by flow cytometric analysis", "format": "cell-based", "method_in_brief": "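RAW264.7 cells stably carrying an NF-κB response element–EGFP reporter (lentiviral, puromycin-selected). Cells treated with 500 ng/mL LPS for 1 h, then vehicle or compound (10 μM) for 3 h. EGFP signal measured by flow cytometry.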"}, "[7]": {"biological_target": "Cyclin-dependent kinase 16 (Homo sapiens) (UniProt Q00536)", "sequence (Q00536 whole entry, the tested form may be a part)": "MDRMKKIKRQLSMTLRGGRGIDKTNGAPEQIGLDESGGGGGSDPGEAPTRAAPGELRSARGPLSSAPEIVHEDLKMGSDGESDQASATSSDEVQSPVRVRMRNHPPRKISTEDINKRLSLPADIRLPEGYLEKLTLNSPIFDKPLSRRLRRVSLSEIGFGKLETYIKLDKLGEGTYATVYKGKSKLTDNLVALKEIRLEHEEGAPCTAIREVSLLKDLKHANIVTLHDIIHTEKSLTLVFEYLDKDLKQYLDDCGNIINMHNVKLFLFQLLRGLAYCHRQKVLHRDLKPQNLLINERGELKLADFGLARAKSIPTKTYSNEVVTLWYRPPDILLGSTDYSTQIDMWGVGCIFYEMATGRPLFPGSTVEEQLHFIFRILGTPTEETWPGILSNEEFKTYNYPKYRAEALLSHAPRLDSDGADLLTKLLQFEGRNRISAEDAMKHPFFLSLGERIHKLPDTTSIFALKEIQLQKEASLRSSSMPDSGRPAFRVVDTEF", "experiment": "Inhibition of wild-type human partial length PCTK1 (G160 to A474 residues) expressed in mammalian expression system at 1 uM by Kinomescan method", "method_in_brief": "as §2"}, "[8]": {"biological_target": "Serine/threonine-protein kinase DCLK1 (Homo sapiens) (UniProt O15075)", "experiment": "Inhibition of wild-type human partial length DCAMKL1 (L270 to A662 residues) expressed in mammalian expression system at 1 uM by Kinomescan method", "method_in_brief": "as §2"}, "[9]": {"biological_target": "Tyrosine-protein kinase BTK (Homo sapiens) (UniProt Q06187)", "experiment": "Inhibition of wild-type human full length BTK (M1 to S659 residues) expressed in mammalian expression system at 1 uM by Kinomescan method", "method_in_brief": "(§4)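 KINOMEscan competition binding screen at 1 μM compound. Results reported as % of control = (test − positive control)/(DMSO negative control − positive control) × 100, where lower values mean stronger hits.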"}, "[10]": {"biological_target": "MAP kinase-interacting serine/threonine-protein kinase 2 (Homo sapiens) (UniProt Q9HBH9)", "experiment": "Inhibition of wild-type human partial length MKNK2 (G63 to S388 residues) expressed in mammalian expression system at 1 uM by Kinomescan method", "method_in_brief": "as §2"}, "[11]": {"biological_target": "Aurora kinase A (Homo sapiens) (UniProt O14965)", "sequence (O14965 whole entry, the tested form may be a part)": "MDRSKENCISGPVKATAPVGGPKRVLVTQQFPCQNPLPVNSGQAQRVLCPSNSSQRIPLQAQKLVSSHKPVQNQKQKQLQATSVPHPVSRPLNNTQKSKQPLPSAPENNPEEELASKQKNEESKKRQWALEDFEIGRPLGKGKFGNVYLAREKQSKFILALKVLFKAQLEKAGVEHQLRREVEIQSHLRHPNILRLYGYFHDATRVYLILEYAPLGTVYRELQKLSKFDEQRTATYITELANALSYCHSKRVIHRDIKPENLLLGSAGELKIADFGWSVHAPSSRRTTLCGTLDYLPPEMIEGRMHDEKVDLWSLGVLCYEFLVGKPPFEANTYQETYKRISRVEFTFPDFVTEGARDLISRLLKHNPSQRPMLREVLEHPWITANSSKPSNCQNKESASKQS", "experiment": "Inhibition of wild-type human partial length AURKA (E122 to K401 residues) expressed in mammalian expression system at 1 uM by Kinomescan method", "method_in_brief": "as §2"}, "[12]": {"biological_target": "Epidermal growth factor receptor (Homo sapiens) (UniProt P00533)", "sequence (P00533 whole entry, the tested form may be a part)": "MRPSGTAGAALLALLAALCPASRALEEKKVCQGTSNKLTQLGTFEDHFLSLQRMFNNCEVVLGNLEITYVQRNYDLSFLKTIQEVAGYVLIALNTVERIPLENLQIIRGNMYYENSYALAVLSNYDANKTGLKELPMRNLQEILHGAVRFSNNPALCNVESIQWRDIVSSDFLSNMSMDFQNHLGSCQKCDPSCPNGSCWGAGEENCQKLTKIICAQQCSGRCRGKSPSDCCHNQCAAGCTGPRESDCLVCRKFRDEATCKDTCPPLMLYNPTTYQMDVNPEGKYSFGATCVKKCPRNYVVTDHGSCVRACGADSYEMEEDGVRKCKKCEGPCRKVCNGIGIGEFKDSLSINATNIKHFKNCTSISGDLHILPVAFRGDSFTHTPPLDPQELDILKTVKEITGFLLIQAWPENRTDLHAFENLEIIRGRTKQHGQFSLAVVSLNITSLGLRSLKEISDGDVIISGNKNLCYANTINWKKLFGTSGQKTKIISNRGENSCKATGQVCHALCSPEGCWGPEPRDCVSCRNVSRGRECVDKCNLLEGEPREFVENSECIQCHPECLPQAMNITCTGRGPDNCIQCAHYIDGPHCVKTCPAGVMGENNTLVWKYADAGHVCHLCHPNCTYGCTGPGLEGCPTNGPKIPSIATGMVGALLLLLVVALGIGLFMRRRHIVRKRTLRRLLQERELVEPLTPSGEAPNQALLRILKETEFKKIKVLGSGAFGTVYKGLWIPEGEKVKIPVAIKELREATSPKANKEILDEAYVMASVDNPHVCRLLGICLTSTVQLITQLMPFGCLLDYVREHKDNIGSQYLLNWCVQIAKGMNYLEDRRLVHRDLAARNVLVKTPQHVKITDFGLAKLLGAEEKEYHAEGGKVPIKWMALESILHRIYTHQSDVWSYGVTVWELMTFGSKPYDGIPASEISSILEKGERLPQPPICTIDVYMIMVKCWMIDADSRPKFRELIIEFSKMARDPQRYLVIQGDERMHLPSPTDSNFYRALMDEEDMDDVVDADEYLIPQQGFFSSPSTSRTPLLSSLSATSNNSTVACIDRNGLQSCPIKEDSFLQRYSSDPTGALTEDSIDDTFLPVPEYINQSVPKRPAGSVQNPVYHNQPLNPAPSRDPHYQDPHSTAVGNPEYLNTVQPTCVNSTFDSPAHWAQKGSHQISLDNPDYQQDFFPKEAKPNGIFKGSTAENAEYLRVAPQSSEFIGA", "experiment": "Inhibition of wild-type human partial length EGFR (R669 to V1011 residues) expressed in bacterial expression system at 1 uM by Kinomescan method", "method_in_brief": "as §3"}, "[13]": {"system": "Mus musculus", "experiment": "Antiinflammatory activity in LPS-induced C57BL/6 mouse model of acute lung injury assessed as reduction in TNFalpha mRNA level at 10 mg/kg, iv pretreated for 15 mins followed by LPS stimulation and measured after 6 hrs by SYBR green staining-based qRT-PCR analysis", "format": "functional, organism-based", "method_in_brief": "(§5)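 Total lung RNA extracted, with DNase I removal of residual DNA. Quantitative PCR with mouse gene primers; each gene normalized to β-actin. C57BL/6 mice given compound iv 15 min before intraperitoneal LPS (20 mg/kg) and killed at 6 h.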"}, "[14]": {"biological_target": "Tyrosine-protein kinase JAK2 (Homo sapiens) (UniProt O60674)", "sequence (O60674 whole entry, the tested form may be a part)": "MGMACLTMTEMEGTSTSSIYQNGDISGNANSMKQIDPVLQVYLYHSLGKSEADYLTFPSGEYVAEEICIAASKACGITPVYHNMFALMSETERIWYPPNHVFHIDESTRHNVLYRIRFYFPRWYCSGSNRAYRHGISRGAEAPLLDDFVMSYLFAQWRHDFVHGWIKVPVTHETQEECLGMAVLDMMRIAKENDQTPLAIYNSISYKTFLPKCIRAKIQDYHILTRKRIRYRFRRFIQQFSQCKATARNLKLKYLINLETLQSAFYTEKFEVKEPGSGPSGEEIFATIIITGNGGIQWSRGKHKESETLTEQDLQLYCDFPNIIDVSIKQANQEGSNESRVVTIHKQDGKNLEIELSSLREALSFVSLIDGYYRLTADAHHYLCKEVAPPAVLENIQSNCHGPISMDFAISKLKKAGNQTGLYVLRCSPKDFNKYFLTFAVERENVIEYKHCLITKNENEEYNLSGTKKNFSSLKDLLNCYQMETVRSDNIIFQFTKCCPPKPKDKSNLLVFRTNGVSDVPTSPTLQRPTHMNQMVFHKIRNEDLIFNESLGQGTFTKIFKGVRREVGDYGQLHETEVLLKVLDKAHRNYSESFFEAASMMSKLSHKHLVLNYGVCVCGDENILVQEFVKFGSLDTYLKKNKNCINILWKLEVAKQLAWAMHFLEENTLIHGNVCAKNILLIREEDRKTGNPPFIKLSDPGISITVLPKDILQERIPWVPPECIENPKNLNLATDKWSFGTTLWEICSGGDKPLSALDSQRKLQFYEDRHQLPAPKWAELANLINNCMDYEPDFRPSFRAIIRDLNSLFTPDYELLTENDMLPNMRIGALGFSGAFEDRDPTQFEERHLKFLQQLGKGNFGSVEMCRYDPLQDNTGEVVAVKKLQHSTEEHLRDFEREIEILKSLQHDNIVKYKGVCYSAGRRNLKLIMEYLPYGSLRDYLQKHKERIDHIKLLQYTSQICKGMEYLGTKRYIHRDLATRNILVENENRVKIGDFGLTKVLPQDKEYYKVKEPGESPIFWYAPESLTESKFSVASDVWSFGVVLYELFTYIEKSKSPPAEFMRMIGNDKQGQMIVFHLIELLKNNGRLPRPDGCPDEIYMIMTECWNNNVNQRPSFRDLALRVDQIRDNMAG", "experiment": "Inhibition of wild-type human partial length JAK2 JH1 catalytic domain (A829 to G1132 residues) expressed in mammalian expression system at 1 uM by Kinomescan method", "method_in_brief": "as §2"}, "[15]": {"system": "Mast/stem cell growth factor receptor Kit (Homo sapiens), P10721 [D816V]", "experiment": "Inhibition of human partial length KIT D816V mutant (I571 to D952 residues) expressed in bacterial expression system at 1 uM by Kinomescan method", "method_in_brief": "as §3"}, "[16]": {"system": "Mus musculus", "experiment": "Antiinflammatory activity in LPS-induced C57BL/6 mouse model of acute lung injury assessed as reduction in TNFalpha level at 5 to 10 mg/kg, iv pretreated for 15 mins followed by LPS stimulation and measured after 6 hrs by ELISA", "format": "functional, organism-based", "method_in_brief": "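Male C57BL/6 mice (18−22 g; n=8 per group). Compound in 0.1% CMC-Na given by tail vein injection 15 min before intraperitoneal LPS (20 mg/kg); controls received saline. Mice were sacrificed 6 h after LPS, and serum and lung tissue were collected.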"}, "[17]": {"biological_target": "Mitogen-activated protein kinase 3 (Homo sapiens) (UniProt P27361)", "experiment": "Inhibition of wild-type human full length ERK1 (M1 to P379 residues) expressed in bacterial expression system at 1 uM by Kinomescan method", "method_in_brief": "as §4"}, "[18]": {"biological_target": "Serine/threonine-protein kinase ULK2 (Homo sapiens) (UniProt Q8IYT8)", "experiment": "Inhibition of wild-type human partial length ULK2 (M1 to S301 residues) expressed in mammalian expression system at 1 uM by Kinomescan method", "method_in_brief": "as §1"}, "[19]": {"biological_target": "Ribosomal protein S6 kinase alpha-3 (Homo sapiens) (UniProt P51812)", "sequence (P51812 whole entry, the tested form may be a part)": "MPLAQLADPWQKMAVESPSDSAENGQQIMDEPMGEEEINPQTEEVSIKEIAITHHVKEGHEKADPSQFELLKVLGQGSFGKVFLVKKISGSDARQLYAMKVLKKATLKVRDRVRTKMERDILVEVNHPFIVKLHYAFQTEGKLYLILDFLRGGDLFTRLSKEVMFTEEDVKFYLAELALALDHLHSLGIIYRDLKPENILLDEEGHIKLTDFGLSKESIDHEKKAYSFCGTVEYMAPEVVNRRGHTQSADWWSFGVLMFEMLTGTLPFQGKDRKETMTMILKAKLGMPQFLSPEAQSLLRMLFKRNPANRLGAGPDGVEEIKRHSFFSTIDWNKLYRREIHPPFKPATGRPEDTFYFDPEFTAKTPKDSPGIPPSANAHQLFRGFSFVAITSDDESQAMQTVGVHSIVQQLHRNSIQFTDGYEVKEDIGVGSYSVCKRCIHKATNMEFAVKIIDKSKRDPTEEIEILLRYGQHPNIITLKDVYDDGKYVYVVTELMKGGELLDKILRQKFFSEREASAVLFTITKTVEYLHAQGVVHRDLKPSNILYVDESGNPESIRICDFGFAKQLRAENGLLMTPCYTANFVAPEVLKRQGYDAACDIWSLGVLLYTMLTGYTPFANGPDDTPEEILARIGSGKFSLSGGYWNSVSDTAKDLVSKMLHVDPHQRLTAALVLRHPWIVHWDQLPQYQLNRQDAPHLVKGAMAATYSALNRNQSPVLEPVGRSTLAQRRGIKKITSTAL", "experiment": "Inhibition of wild-type human partial length N-terminal RSK2 kinase domain 1 (M1 to D394 residues) expressed in mammalian expression system at 1 uM by Kinomescan method", "method_in_brief": "as §2"}, "[20]": {"biological_target": "TGF-beta receptor type-1 (Homo sapiens) (UniProt P36897)", "sequence (P36897 whole entry, the tested form may be a part)": "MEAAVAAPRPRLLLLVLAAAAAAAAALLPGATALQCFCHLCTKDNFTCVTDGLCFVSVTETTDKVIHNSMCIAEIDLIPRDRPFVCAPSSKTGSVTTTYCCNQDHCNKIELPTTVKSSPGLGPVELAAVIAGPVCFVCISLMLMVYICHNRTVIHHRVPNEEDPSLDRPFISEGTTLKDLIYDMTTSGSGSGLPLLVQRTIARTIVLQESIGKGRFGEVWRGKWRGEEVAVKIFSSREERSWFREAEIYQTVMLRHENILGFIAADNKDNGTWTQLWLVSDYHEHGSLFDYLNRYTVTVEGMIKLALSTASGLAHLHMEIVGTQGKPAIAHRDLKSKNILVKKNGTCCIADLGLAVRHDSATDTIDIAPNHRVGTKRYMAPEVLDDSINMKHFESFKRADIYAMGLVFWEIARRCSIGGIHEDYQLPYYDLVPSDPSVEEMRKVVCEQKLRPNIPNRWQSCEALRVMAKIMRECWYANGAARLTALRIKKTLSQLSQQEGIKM", "experiment": "Inhibition of wild-type human partial length TGFBR1 (D179 to M503 residues) expressed in bacterial expression system at 1 uM by Kinomescan method", "method_in_brief": "as §1"}, "[21]": {"system": "Mus musculus", "experiment": "Antiinflammatory activity in LPS-induced C57BL/6 mouse model of acute lung injury assessed as reduction in IL6 mRNA level at 10 mg/kg, iv pretreated for 15 mins followed by LPS stimulation and measured after 6 hrs by SYBR green staining-based qRT-PCR analysis", "format": "functional, organism-based", "method_in_brief": "as §5"}},
  "note": "Active and inactive are the calls of the source. The rule behind the calls is not given here.",
  "data": [
    {"molecule": "O=C(Nc1ccc2[nH]nc(-c3ccc4[nH]ccc4c3)c2c1)c1c(Cl)cccc1Cl", "values": [
      {"measurement": "inhibition", "setting": "[1]", "value": "inactive"},
      {"measurement": "inhibition", "setting": "[2]", "value": "inactive"},
      {"measurement": "inhibition", "setting": "[3]", "value": "inactive"},
      {"measurement": "inhibition", "setting": "[4]", "value": "inactive"},
      {"measurement": "Activity", "setting": "[5]", "value": "inactive"},
      {"measurement": "inhibition", "setting": "[6]", "value": "Active"},
      {"measurement": "inhibition", "setting": "[7]", "value": "inactive"},
      {"measurement": "inhibition", "setting": "[8]", "value": "inactive"},
      {"measurement": "inhibition", "setting": "[9]", "value": "inactive"},
      {"measurement": "inhibition", "setting": "[10]", "value": "inactive"},
      {"measurement": "inhibition", "setting": "[11]", "value": "inactive"},
      {"measurement": "inhibition", "setting": "[12]", "value": "inactive"},
      {"measurement": "Activity", "setting": "[13]", "value": "Active"},
      {"measurement": "inhibition", "setting": "[14]", "value": "inactive"},
      {"measurement": "inhibition", "setting": "[15]", "value": "inactive"},
      {"measurement": "Activity", "setting": "[16]", "value": "Active"},
      {"measurement": "inhibition", "setting": "[17]", "value": "inactive"},
      {"measurement": "inhibition", "setting": "[18]", "value": "inactive"},
      {"measurement": "inhibition", "setting": "[19]", "value": "inactive"},
      {"measurement": "inhibition", "setting": "[20]", "value": "inactive"},
      {"measurement": "Activity", "setting": "[21]", "value": "Active"}
    ]}
  ]
}
